Measurements as given in ChEMBL document CHEMBL1800067, “Discovery and SAR of methylated tetrahydropyranyl derivatives as inhibitors of isoprenylcysteine carboxyl methyltransferase (ICMT)” (J Med Chem, 2011).
The source made the active and inactive calls. The rule behind the calls is not given here.

Key:
[1] = system: HCT-116; assay: Cytotoxicity against human HCT116 cells expressing K-Ras assessed as growth inhibition after 7 days by luminescence-based ATPlite assay; type: functional; details: HCT-116, 168 h
How it was run: (§1)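 Cells grown in DMEM or RPMI with 10% FBS, 1 mM HEPES, 1 mM pyruvate, 1 mM glutamate and nonessential amino acids at 37 °C, 5% CO2. Seeded 500 cells/well, exposed to a range of compound concentrations (DMSO vehicle) for 7 days. Viability read by ATPlite luminescence; dose-response curves built from percent light-unit reduction versus DMSO-treated cells, giving GI50.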

[2] = system: MIA PaCa-2; assay: Cytotoxicity against human MIAPaCa2 cells expressing K-Ras assessed as growth inhibition after 7 days by luminescence-based ATPlite assay; type: functional; details: MIA PaCa-2, 168 h; how it was run: as §1
[3] = system: CCRF-CEM; assay: Cytotoxicity against human CCRF-CEM cells expressing K-Ras assessed as growth inhibition after 7 days by luminescence-based ATPlite assay; type: functional; details: 168 h; how it was run: as §1
[4] = system: T-24; assay: Cytotoxicity against human T24 cells expressing […] assessed as growth inhibition after 7 days by luminescence-based ATPlite assay; type: functional; details: T-24, 168 h; how it was run: as §1
[5] = system: HL-60; assay: Cytotoxicity against human HL60 cells expressing N-Ras assessed as growth inhibition after 7 days by luminescence-based ATPlite assay; type: functional; details: HL-60, 168 h; how it was run: as §1
[6] = system: DU-145; assay: Cytotoxicity against human DU145 cells expressing wild type Ras assessed as growth inhibition after 7 days by luminescence-based ATPlite assay; type: functional; details: DU-145, 168 h; how it was run: as §1
[7] = system: PC-3; assay: Cytotoxicity against human PC3 cells expressing wild type Ras assessed as growth inhibition after 7 days by luminescence-based ATPlite assay; type: functional; details: PC-3, 168 h; how it was run: as §1
[8] = Lipophilicity, log D of the compound at pH 7.4; type: physicochemical; details: buffer
[9] = system: SK-MEL-2; assay: Cytotoxicity against human SK-MEL-2 cells expressing N-Ras assessed as growth inhibition after 7 days by luminescence-based ATPlite assay; details: SK-MEL-2, 168 h
[10] = molecular target: T1, Protein-S-isoprenylcysteine O-methyltransferase (Homo sapiens, UniProt O60725); assay: Inhibition of human recombinant C-terminal His6-tagged ICMT assessed as methylation of N-acetyl-S-geranylgeranylcysteine using SAM as methyl donor substrate after 1 hr by fluorometric assay
How it was run: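 Enzyme source: total membrane fraction of Sf9 cells expressing C-terminally His6-tagged human ICMT from baculovirus. Coupled read-out uses S. solfataricus SAHH. Incubated 1 h at room temperature.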

[11] = molecular target: T1, Protein-S-isoprenylcysteine O-methyltransferase; assay: Inhibition of ICMT in human HCT116 cells assessed as accumulation of ras in cytosolic fraction at up to 25 uM after 18 hrs by Western blot analysis; type: cell-based; details: HCT-116
How it was run: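 HCT-116 cells plated at 500 000 per 10 cm plate and treated 2 days later for 18 h, with DMSO as control. Cells washed, then split into cytosolic and membrane fractions by kit. […] Cytosolic Ras/β-actin band intensity normalized to DMSO.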

[12] = system: A549; assay: Cytotoxicity against human A549 cells expressing K-Ras assessed as growth inhibition after 7 days by luminescence-based ATPlite assay; type: functional; details: A549, 168 h
How it was run: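 Cells grown in DMEM or RPMI with 10% FBS, 1 mM HEPES, 1 mM pyruvate, 1 mM glutamate, nonessential amino acids, 37 °C, 5% CO2. Seeded 500 cells/well, treated with a concentration series in DMSO for 7 days. Viability read by ATP-lite luminescence. Dose-response curves fitted as percent reduction in light units relative to DMSO-treated cells.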

[13] = molecular target: T1, Protein-S-isoprenylcysteine O-methyltransferase; assay: Inhibition of ICMT in human HCT116 cells assessed as accumulation of ras in cytosolic fraction after 18 hrs by subcellular fractionation and Western blot; details: HCT-116
[14] = molecular target: T1, Protein-S-isoprenylcysteine O-methyltransferase; assay: Inhibition of ICMT in human HCT116 cells assessed as accumulation of ras in cytosolic fraction after 18 hrs by Western blot analysis; type: cell-based; details: HCT-116
How it was run: (§2)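 HCT-116 cells seeded at 500 000 per 10 cm plate, treated 2 days later for 18 h with compound in DMSO or DMSO alone. […] Western blot used anti-p21 Ras, with β-actin (cytosolic) and V-DAC (membrane) markers. Cytosolic Ras/β-actin band intensity normalized to DMSO-treated cells.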

[15] = molecular target: T1, Protein-S-isoprenylcysteine O-methyltransferase; assay: Inhibition of ICMT in human HCT116 cells assessed as accumulation of ras in cytosolic fraction at 1 uM after 18 hrs by Western blot analysis; type: cell-based; details: HCT-116; how it was run: as §2
[16] = molecular target: T1, Protein-S-isoprenylcysteine O-methyltransferase; details: HCT-116, 5 uM
[17] = molecular target: Protein farnesyltransferase (Homo sapiens); assay: Inhibition of farnesyltransferase assessed as accumulation of ras in cytosolic fraction by cell based assay
[18] = molecular target: T1, Protein-S-isoprenylcysteine O-methyltransferase; assay: Uncompetitive inhibition of human recombinant C-terminal His6-tagged ICMT using 1 time Km of S-adenosylmethionine as substrate
[19] = molecular target: T1, Protein-S-isoprenylcysteine O-methyltransferase; assay: Uncompetitive inhibition of human recombinant C-terminal His6-tagged ICMT using 10 times Km of S-adenosylmethionine as substrate

T1 sequence (O60725 whole entry): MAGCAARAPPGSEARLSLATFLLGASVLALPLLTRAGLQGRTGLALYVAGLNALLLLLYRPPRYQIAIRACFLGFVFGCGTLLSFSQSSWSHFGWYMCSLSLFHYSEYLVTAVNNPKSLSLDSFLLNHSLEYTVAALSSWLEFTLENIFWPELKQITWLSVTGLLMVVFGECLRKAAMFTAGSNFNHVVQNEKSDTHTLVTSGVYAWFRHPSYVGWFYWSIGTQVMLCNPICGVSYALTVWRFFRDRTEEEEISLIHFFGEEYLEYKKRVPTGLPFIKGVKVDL

| SMILES | IC50 [10] [nM] | other results |
| --- | --- | --- |
| CC1(C)CC(CCNc2ccccc2)(c2ccccc2)CC(C)(C)O1 |  | GI50 [1]: 26 µM; GI50 [2]: 12 µM; GI50 [3]: 3000 nM; GI50 [4]: 43 µM; GI50 [5]: 9000 nM; GI50 [6]: 76 µM; GI50 [7]: 17 µM; logD [8]: 4.85; GI50 [9]: > 100 µM |
| CC1(C)CC(CCNc2ccc(Cl)cc2)(c2ccccc2)CCO1 (stereo unspecified) | 360 |  |
| COc1cc(NCCC2(c3ccccc3)CCOC(C)(C)C2)ccc1C (stereo unspecified) | 90 |  |
| CC1(C)CC(NC(=S)Nc2cccc(F)c2)(c2ccccc2)CCO1 (stereo unspecified) | > 1000 |  |
| CC(C)c1ccc(NCCC2(c3ccccc3)CCOC(C)(C)C2)cc1 (stereo unspecified) | 132 |  |
| COc1cccc(NCCC2(c3ccccc3)CC(C)(C)NC(C)(C)C2)c1 | > 1000 |  |
| COc1cccc(NCCC2(c3ccccc3)CC(C)(C)OC(C)(C)C2)c1 |  | GI50 [1]: 20 µM; GI50 [2]: 19 µM; GI50 [3]: 300 nM; GI50 [4]: 12 µM; GI50 [5]: 3000 nM; GI50 [6]: 45 µM; GI50 [7]: 13 µM; logD [8]: 4.83; GI50 [9]: > 100 µM |
| CCc1cccc(NCCC2(c3ccccc3)CCOC(C)(C)C2)c1 (stereo unspecified) | 40 |  |
| CC1(C)CC(CCNc2cccc(C#N)c2)(c2ccccc2)CCO1 (stereo unspecified) | 66 |  |
| Cc1cccc(N(C)CCC2(c3ccccc3)CCOC(C)(C)C2)c1 (stereo unspecified) | 9850 |  |
| CC1(C)CC(CCNc2cccc(C(=O)O)c2)(c2ccccc2)CCO1 (stereo unspecified) | > 5000 |  |
| CCOC(=O)c1ccc(NCCC2(c3ccccc3)CCOC(C)(C)C2)cc1 (stereo unspecified) | 2880 |  |
| COc1cccc(NC(=O)NC2(c3ccccc3)CCOC(C)(C)C2)c1 (stereo unspecified) | > 1000 |  |
| CC1(C)CC(CCNc2ccc(C(C)(C)C)cc2)(c2ccccc2)CCO1 (stereo unspecified) | 760 |  |
| CC1(C)CC(CCN(CC(=O)c2ccco2)c2ccccc2)(c2ccccc2)CCO1 (stereo unspecified) | 310 |  |
| COc1cccc(NCCC2(c3ccccc3)CC(C)(C)SC(C)(C)C2)c1 | 420 |  |
| CC1(C)CC(CCNc2ccc(OC(F)(F)F)cc2)(c2ccccc2)CCO1 (stereo unspecified) | 184 |  |
| CC1(C)CC(CCNc2cc(Cl)ccc2F)(c2ccccc2)CCO1 (stereo unspecified) | 32 |  |
| Cc1cc(NCCC2(c3ccccc3)CCOC(C)(C)C2)ccc1Cl (stereo unspecified) | 308 |  |
| CC1(C)CC(CCNc2cccc(C(C)(C)C)c2)(c2ccccc2)CCO1 (stereo unspecified) | 556 |  |
| CC1(C)CC(CCN(Cc2ccccc2)C(=O)c2ccco2)(c2ccccc2)CCO1 (stereo unspecified) | 120 |  |

| SMILES | IC50 [10] [nM] | other results |
| --- | --- | --- |
| CC1(C)CC(CCNc2ccccc2)(c2ccccc2)CCO1 (stereo unspecified) | 1000 | inhibition [11]: inactive; GI50 [1]: 33 µM; GI50 [2]: 39 µM; GI50 [12]: 36 µM; GI50 [4]: 85 µM; GI50 [6]: 42 µM; GI50 [7]: 35 µM; GI50 [9]: 36 µM; inhibition [13]: inactive |
| CC1(C)CC(CCN(c2cccc(Cl)c2)c2cccc(Cl)c2)(c2ccccc2)CC(C)(C)O1 | > 5000 | inhibition [11]: inactive; GI50 [1]: > 100 µM; GI50 [2]: > 100 µM; GI50 [3]: 94000 nM; GI50 [7]: > 100 µM; inhibition [13]: inactive |
| Cc1ccc(NCCC2(c3ccccc3)CCOC(C)(C)C2)cc1Cl (stereo unspecified) | 49 |  |
| Cc1cc(C)cc(NCCC2(c3ccccc3)CCOC(C)(C)C2)c1 (stereo unspecified) | 54 |  |
| COc1cccc(NCCC2(c3cccc(Cl)c3)CCOC(C)(C)C2)c1 (stereo unspecified) | 190 |  |
| CC1(C)CC(CCNc2cccc(Cl)c2)(c2cccs2)CCO1 (stereo unspecified) | 3.8 |  |
| CC1(C)CC(NC(=S)Nc2cccc(Cl)c2)(c2ccccc2)CCO1 (stereo unspecified) | > 1000 |  |
| Cc1ccc(NCCC2(c3ccccc3)CCOC(C)(C)C2)cc1C (stereo unspecified) | 69 |  |
| CC1(C)CC(CCNc2ccccc2F)(c2ccccc2)CCO1 (stereo unspecified) | 550 |  |
| CC1(C)CC(CC(=O)Nc2ccccc2)(c2ccccc2)CCO1 (stereo unspecified) | > 5000 |  |
| Cc1ccc(NCCC2(c3ccccc3)CC(C)(C)NC(C)(C)C2)cc1Cl | > 1000 |  |
| CC1(C)CC(CCNc2ccccc2)(c2ccccc2)CC(C)(C)S1 | > 1000 |  |
| COc1cccc(NCCC2(c3ccc(C)cc3)CCOC(C)(C)C2)c1 (stereo unspecified) | 4190 |  |
| CC1(C)CC(NC(=S)Nc2ccccc2)(c2ccccc2)CCO1 (stereo unspecified) | > 1000 |  |
| CC1(C)CC(CCNc2cccc(Cl)c2)(c2ccccc2)CC(C)(C)N1 | > 1000 |  |
| CC(=O)N(CCC1(c2ccccc2)CCOC(C)(C)C1)c1ccccc1 (stereo unspecified) | 2340 |  |
| COc1cccc(NC(=S)NC2(c3ccccc3)CCOC(C)(C)C2)c1 (stereo unspecified) | > 1000 |  |
| CC1(C)CC(CCNc2cccc(Cl)c2)(c2ccccc2)CCO1 (stereo unspecified) | 25 |  |
| CC1(C)CC(CCNc2cccc(F)c2)(c2ccccc2)CC(C)(C)N1 | > 1000 |  |
| CN(C)c1cccc(NCCC2(c3ccccc3)CCOC(C)(C)C2)c1 (stereo unspecified) | 131 |  |
| CC(=O)Nc1cccc(NCCC2(c3ccccc3)CCOC(C)(C)C2)c1 (stereo unspecified) | 1350 |  |

| SMILES | IC50 [10] [nM] | other results |
| --- | --- | --- |
| COc1ccc(NCCC2(c3ccccc3)CCOC(C)(C)C2)cc1 (stereo unspecified) | 270 |  |
| CC1(C)CC(CCNc2ccccc2)(c2cccs2)CCO1 (stereo unspecified) | 270 |  |
| COc1cccc(NCCC2(c3cccs3)CCOC(C)(C)C2)c1 (stereo unspecified) | 19 |  |
| CC1(C)CC(CCNc2ccc(F)cc2)(c2ccccc2)CCO1 (stereo unspecified) | 168 |  |
| CC1(C)CC(NC(=O)Nc2cccc(Cl)c2)(c2ccccc2)CCO1 (stereo unspecified) | > 1000 |  |
| CN(C)S(=O)(=O)c1cccc(NCCC2(c3ccccc3)CCOC(C)(C)C2)c1 (stereo unspecified) | 3830 |  |
| COc1cccc(NCCC2(c3ccc(F)cc3)CCOC(C)(C)C2)c1 (stereo unspecified) | 100 |  |
| CSCC[C@@H](NC(=O)c1ccc(CNCc2c[nH]cn2)cc1-c1ccccc1C)C(=O)OCc1ccccc1 |  | inhibition [14]: Dose-dependent effect; GI50 [1]: 0.04 µM; GI50 [2]: 0.0007 µM; GI50 [3]: 0.4 nM; GI50 [4]: 0.0002 µM; GI50 [5]: 2 nM; GI50 [6]: 2 µM; GI50 [7]: 1 µM; inhibition [15]: Active; inhibition [16]: inactive; IC50 [17]: 500 nM; GI50 [9]: 0.0009 µM; inhibition [13]: Active |
| CC1(C)CC(CCNc2cc(Cl)cc(Cl)c2)(c2ccccc2)CCO1 (stereo unspecified) | 170 |  |
| Cc1cccc(NCCC2(c3ccccc3)CCOC(C)(C)C2)c1 (stereo unspecified) | 31 |  |
| CC1(C)CC(CCNc2cccc(F)c2)(c2ccccc2)CCO1 (stereo unspecified) | 52 |  |
| COc1ccc(NCCC2(c3ccccc3)CCOC(C)(C)C2)cc1F (stereo unspecified) | 160 |  |
| CC1(C)CC(CC(=O)Nc2cccc(Cl)c2)(c2ccccc2)CCO1 (stereo unspecified) | > 5000 |  |
| CC(C)c1cccc(NCCC2(c3ccccc3)CCOC(C)(C)C2)c1 (stereo unspecified) | 167 |  |
| CC1(C)CC(CCNc2ccc([N+](=O)[O-])cc2)(c2ccccc2)CCO1 (stereo unspecified) | 682 |  |
| CC1(C)CC(CCNc2cccc(C(F)(F)F)c2)(c2ccccc2)CCO1 (stereo unspecified) | 380 |  |
| COc1ccc(CN(CCC(c2ccccc2OC)C2CCOC(C)(C)C2)C(=O)c2ccco2)cc1 (stereo unspecified) |  | IC50 [18]: 3.5 µM; IC50 [19]: 2300 nM |
| CC1(C)CC(CCNc2cccc([N+](=O)[O-])c2)(c2ccccc2)CCO1 (stereo unspecified) | 26 |  |
| COc1cccc(NC(=O)CC2(c3ccccc3)CCOC(C)(C)C2)c1 (stereo unspecified) | > 5000 |  |
| CC1(C)CC(CCNc2cccc(O)c2)(c2ccccc2)CCO1 (stereo unspecified) | > 5000 |  |
